Measured values published in ChEMBL document CHEMBL4261600 (Eur J Med Chem, 2018).

Tests used:
[1] = biological target: Tyrosine-protein kinase Blk (Homo sapiens) (UniProt P51451); test: Binding affinity to wild-type human partial length BLK (G211 to L503 residues) expressed in bacterial expression system assessed as remaining unbound target protein level at 1000 nM by Kinomescan method relative to control
Outline: (§1)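 Profiled in a KINOMEscan binding panel with the inhibitor at a single concentration of 1 μM. Binding to each kinase was read out as percent of control, relative to a DMSO control. Strong binders were defined as those with a percent control value below 1.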

[2] = biological target: Cyclin-dependent kinase 11B (Homo sapiens, UniProt P21127); test: Inhibition of recombinant GST-tagged inactive state of human CDK11
[3] = biological target: Mitogen-activated protein kinase kinase kinase kinase 3 (Homo sapiens) (UniProt Q8IVH8); test: Binding affinity to wild-type human partial length MAP4K3 (M1 to D301 residues) expressed in bacterial expression system assessed as remaining unbound target protein level at 1000 nM by Kinomescan method relative to control
[4] = biological target: Epidermal growth factor receptor (Homo sapiens) (UniProt P00533); test: Binding affinity to human partial length EGFR E746-A750del mutant expressed in bacterial expression system assessed as remaining unbound target protein level at 1000 nM by Kinomescan method relative to control
Chain of Epidermal growth factor receptor (Homo sapiens) (P00533 whole entry): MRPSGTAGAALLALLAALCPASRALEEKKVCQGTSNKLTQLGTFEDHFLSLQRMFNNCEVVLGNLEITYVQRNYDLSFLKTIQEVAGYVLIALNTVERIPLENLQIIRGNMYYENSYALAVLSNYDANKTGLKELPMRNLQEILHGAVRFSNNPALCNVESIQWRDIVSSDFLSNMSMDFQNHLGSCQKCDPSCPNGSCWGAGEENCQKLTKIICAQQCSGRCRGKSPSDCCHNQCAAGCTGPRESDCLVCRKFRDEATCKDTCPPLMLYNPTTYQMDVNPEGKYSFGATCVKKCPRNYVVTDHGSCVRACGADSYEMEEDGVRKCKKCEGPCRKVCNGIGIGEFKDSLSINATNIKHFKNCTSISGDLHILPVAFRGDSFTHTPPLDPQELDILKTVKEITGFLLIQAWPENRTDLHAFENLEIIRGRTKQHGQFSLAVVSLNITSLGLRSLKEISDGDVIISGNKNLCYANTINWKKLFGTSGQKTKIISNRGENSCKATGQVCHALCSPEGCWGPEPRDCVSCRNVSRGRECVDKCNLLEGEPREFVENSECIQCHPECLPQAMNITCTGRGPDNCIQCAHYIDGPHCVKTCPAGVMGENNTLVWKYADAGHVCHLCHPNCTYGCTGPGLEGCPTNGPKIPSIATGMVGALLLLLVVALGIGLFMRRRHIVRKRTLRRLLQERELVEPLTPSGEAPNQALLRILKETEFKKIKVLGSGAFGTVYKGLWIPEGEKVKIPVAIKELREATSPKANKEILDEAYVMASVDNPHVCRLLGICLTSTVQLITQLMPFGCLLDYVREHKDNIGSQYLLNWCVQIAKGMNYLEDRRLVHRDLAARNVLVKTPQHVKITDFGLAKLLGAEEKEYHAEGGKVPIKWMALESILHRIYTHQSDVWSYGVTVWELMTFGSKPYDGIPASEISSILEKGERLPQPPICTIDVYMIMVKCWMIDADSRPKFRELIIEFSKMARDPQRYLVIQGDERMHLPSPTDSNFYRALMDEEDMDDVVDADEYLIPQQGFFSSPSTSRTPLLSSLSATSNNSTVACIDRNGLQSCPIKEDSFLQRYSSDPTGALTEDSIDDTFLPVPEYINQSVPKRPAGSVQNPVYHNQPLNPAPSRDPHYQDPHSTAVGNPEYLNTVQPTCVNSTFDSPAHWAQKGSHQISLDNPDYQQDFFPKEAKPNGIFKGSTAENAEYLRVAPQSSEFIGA
Outline: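 KINOMEscan competition-binding profiling across the panel of 468 kinases and mutants, with inhibitor tested at 1 μM. Binding is expressed as percent of control, with DMSO as the reference control.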

[5] = biological target: Calcium/calmodulin-dependent protein kinase type II subunit alpha (Homo sapiens) (UniProt Q9UQM7); test: Binding affinity to wild-type human partial length CAMK2A (M1 to K328 residues) expressed in bacterial expression system assessed as remaining unbound target protein level at 1000 nM by Kinomescan method relative to control; outline: as §1
[6] = biological target: Ribosomal protein S6 kinase alpha-1 (Homo sapiens) (UniProt Q15418); test: Binding affinity to wild-type human partial length N-terminal RSK1 Kinase domain 1 (M1 to E388 residues) expressed in bacterial expression system assessed as remaining unbound target protein level at 1000 nM by Kinomescan method relative to control
Chain of Ribosomal protein S6 kinase alpha-1 (Homo sapiens) (Q15418 whole entry, the tested form may be a part): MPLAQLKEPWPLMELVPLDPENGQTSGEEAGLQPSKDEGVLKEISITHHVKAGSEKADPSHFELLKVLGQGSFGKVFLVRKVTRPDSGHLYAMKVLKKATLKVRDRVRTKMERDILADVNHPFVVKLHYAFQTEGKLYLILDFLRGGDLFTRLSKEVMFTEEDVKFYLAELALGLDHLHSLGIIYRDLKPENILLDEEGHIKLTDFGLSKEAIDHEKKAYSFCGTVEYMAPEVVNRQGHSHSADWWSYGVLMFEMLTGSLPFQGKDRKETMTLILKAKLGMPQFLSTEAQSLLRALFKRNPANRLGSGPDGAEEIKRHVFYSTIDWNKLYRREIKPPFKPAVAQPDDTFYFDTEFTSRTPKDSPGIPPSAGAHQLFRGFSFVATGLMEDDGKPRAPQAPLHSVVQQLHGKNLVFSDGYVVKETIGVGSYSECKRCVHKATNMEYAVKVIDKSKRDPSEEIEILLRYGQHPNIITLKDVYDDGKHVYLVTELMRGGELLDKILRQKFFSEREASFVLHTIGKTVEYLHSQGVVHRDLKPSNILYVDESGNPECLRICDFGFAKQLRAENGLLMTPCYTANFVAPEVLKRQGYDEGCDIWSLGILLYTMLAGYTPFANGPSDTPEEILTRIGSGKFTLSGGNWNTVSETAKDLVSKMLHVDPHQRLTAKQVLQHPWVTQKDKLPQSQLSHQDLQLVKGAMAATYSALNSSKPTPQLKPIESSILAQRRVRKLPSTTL

[7] = biological target: Tyrosine-protein kinase ABL2 (Homo sapiens) (UniProt P42684); test: Binding affinity to wild-type human ABL2 (A248 to G542 residues) expressed in bacterial expression system assessed as remaining unbound target protein level at 1000 nM by Kinomescan method relative to control
Outline: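 KINOMEscan competitive binding profile at 1 μM inhibitor. Remaining target binding reported as percent of DMSO control.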

SKM-1 = test: Antiproliferative activity against human SKM1 cells after 72 hrs by Celltiter-Glo assay; type: functional; conditions: SKM-1, 72 h
Outline: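 Cells seeded at 3000/well in 96-well plates, exposed to serially diluted compound for 72 h at 37 °C, 5% CO2. Viability read by CellTiter-Glo luminescence and normalized to DMSO control. GI50 derived from curve fit, mean of three independent measurements. Culture media: DMEM/10% FBS for adherent lines; IMDM for MV4-11 and MEC-1/2; RPMI 1640 for suspension lines and CHL.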

[8] = AUC (0 to infinity) in Sprague-Dawley rat at 20 mg/kg, po by LC-MS/MS analysis; type: ADME, organism-based; parameters: dose 20 mg/kg, route oral, time infinity; conditions: in vivo
Outline: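 Non-compartmental PK. Male SD rats 190-210 g, mice and beagle dogs acclimatized one week, fasted 12 h with water, split into iv and po groups (mice 48, rats 6, dogs 6). iv 3/3/2 mg/kg (mice/rats/dogs); po 10/20/10 mg/kg; vehicle DMSO in 5% glucose water. Blood at 2 or 5 to 720 min; plasma protein-precipitated with methanol, caffeine internal standard, LC-MS/MS.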

[9] = biological target: Serine/threonine-protein kinase 25 (Homo sapiens) (UniProt O00506); test: Binding affinity to wild-type human partial length YSK1 (V14 to H295 residues) expressed in bacterial expression system assessed as remaining unbound target protein level at 1000 nM by Kinomescan method relative to control
Homo sapiens [10] = species: Homo sapiens; test: Selectivity ratio of IC50 for recombinant full length His/GST-tagged human CDK5/p25 to IC50 for recombinant full length His-tagged human CDK9/CyclinT1
[11] = biological target: Mitogen-activated protein kinase 10 (Homo sapiens) (UniProt P53779); test: Binding affinity to wild-type human partial length JNK3 (V28 to Q422 residues) expressed in mammalian expression system assessed as remaining unbound target protein level at 1000 nM by Kinomescan method relative to control
Outline: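 KINOMEscan binding panel of 468 kinases/mutants. Inhibitor was tested at a single concentration of 1 μM. Binding is reported as percent of control, defined relative to a DMSO control.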

[12] = biological target: Serine/threonine-protein kinase ULK2 (Homo sapiens) (UniProt Q8IYT8); test: Binding affinity to wild-type human partial length ULK2 (M1 to S301 residues) expressed in mammalian expression system assessed as remaining unbound target protein level at 1000 nM by Kinomescan method relative to control
Chain of Serine/threonine-protein kinase ULK2 (Homo sapiens) (Q8IYT8 whole entry, the tested form may be a part): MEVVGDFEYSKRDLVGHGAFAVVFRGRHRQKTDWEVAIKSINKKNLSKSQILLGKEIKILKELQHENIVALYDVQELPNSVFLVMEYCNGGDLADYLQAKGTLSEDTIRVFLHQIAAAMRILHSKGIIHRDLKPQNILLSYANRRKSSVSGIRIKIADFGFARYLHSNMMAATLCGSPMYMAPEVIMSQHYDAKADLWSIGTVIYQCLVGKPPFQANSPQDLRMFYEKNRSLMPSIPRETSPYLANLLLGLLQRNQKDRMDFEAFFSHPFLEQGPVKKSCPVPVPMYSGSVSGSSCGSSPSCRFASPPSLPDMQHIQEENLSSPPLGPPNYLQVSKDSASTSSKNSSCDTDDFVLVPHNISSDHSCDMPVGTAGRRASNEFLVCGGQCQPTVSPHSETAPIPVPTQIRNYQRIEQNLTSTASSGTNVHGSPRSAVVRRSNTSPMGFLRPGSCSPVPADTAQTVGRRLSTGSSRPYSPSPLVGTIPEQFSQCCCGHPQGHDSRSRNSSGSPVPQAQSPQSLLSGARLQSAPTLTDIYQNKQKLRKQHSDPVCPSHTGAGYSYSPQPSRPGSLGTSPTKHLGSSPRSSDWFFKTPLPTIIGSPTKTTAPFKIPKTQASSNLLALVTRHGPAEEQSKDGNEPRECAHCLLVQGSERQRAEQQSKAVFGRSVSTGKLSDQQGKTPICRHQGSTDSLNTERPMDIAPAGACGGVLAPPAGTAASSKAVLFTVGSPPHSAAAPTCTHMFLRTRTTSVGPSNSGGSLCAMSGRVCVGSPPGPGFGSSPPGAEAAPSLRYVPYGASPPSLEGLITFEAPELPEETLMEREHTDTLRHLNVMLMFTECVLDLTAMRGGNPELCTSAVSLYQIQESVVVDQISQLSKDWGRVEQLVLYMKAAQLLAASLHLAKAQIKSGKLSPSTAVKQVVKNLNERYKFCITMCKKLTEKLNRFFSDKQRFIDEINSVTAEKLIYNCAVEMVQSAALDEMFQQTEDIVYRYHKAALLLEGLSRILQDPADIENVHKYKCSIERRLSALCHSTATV

[13] = biological target: Cyclin-dependent kinase 9 (Homo sapiens, UniProt P50750); test: Inhibition of CDK9 in human MEC1 cells assessed as decrease in RNA polymerase 2 phosphorylation at Ser 2 residues in CTD domain after 2 hrs by immunoblotting analysis; type: cell-based
Chain of Cyclin-dependent kinase 9 (P50750 whole entry, the tested form may be a part): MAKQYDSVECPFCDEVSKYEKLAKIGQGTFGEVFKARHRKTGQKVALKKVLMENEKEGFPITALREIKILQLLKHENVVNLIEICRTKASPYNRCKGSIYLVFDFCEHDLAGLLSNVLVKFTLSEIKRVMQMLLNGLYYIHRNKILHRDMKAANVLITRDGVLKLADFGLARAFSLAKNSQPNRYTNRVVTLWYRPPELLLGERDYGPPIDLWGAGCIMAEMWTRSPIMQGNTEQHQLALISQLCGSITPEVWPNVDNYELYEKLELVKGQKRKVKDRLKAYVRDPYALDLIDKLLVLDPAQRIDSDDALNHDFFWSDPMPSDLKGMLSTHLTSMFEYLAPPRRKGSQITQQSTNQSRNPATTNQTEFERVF

[14] = biological target: Serine/threonine-protein kinase 32C (Homo sapiens) (UniProt Q86UX6); test: Binding affinity to wild-type human partial length YANK3 (M68 to G486 residues) expressed in bacterial expression system assessed as remaining unbound target protein level at 1000 nM by Kinomescan method relative to control
Chain of Serine/threonine-protein kinase 32C (Homo sapiens) (Q86UX6 whole entry, the tested form may be a part): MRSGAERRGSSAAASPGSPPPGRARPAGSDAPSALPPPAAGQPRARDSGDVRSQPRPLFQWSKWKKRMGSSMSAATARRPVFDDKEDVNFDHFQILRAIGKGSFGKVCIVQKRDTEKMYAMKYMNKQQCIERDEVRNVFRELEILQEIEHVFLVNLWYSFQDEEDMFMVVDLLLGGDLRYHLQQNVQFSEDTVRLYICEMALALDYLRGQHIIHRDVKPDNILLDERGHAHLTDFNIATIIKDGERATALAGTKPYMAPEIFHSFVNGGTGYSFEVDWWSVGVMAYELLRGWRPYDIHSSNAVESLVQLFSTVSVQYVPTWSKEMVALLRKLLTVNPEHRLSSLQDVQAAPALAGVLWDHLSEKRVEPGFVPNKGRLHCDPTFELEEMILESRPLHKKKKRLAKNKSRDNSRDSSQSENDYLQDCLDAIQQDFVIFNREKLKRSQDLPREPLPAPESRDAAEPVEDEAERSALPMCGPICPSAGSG

Homo sapiens [15] = species: Homo sapiens; test: Selectivity ratio of IC50 for recombinant GST-tagged human full length CDK14/cyclin Y (2 to end residues) to IC50 for recombinant full length His-tagged human CDK9/CyclinT1
[16] = biological target: Non-receptor tyrosine-protein kinase TYK2 (Homo sapiens) (UniProt P29597); test: Binding affinity to wild-type human partial length TYK2 JH2 pseudokinase domain (G556 to D888 residues) expressed in mammalian expression system assessed as remaining unbound target protein level at 1000 nM by Kinomescan method relative to control
[17] = biological target: Tyrosine-protein kinase FRK (Homo sapiens) (UniProt P42685); test: Binding affinity to wild-type human partial length FRK (A215 to F503 residues) expressed in bacterial expression system assessed as remaining unbound target protein level at 1000 nM by Kinomescan method relative to control
Chain of Tyrosine-protein kinase FRK (Homo sapiens) (P42685 whole entry, the tested form may be a part): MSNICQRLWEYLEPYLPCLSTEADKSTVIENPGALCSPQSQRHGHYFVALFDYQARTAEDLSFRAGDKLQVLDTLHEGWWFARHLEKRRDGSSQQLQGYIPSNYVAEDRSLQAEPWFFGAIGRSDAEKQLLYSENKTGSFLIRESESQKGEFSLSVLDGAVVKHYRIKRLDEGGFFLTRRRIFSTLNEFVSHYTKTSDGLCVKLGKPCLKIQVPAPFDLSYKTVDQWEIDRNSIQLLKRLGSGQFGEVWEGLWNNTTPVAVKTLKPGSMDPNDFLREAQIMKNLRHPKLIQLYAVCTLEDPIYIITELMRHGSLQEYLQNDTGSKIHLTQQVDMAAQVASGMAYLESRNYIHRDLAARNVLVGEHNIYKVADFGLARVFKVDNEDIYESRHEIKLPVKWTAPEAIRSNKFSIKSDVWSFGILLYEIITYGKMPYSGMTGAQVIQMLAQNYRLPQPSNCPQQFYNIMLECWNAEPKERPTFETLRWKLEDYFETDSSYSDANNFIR

[18] = biological target: Cyclin-dependent kinase-like 3 (Homo sapiens) (UniProt Q8IVW4); test: Binding affinity to wild-type human partial length CDKL3 (M1 to D327 residues) expressed in bacterial expression system assessed as remaining unbound target protein level at 1000 nM by Kinomescan method relative to control
[19] = biological target: Myosin light chain kinase, smooth muscle (Homo sapiens) (UniProt Q15746); test: Binding affinity to wild-type human full length MYLK (M854 to E1845 residues) expressed in mammalian expression system assessed as remaining unbound target protein level at 1000 nM by Kinomescan method relative to control
Outline: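 KINOMEscan competition binding profile across a panel of 468 kinases and mutants, with the inhibitor tested at a single concentration of 1 μM. Binding is reported as percent of control, meaning signal relative to a DMSO control.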

Chain of Tyrosine-protein kinase Blk (Homo sapiens) (P51451 2-505 limits assumed): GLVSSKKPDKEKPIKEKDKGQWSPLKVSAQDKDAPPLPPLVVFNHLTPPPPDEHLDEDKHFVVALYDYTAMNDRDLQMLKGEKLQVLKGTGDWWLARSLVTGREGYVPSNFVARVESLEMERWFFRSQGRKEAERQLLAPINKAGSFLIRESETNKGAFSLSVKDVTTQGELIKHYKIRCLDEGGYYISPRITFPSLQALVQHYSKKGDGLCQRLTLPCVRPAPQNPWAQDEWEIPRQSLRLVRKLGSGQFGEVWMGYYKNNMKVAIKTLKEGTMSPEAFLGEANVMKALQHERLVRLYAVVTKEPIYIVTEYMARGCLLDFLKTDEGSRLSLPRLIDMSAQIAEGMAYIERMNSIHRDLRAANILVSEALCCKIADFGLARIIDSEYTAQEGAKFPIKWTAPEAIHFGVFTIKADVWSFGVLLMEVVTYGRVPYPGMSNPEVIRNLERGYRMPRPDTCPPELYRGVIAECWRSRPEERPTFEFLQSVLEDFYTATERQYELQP

With COCCN[C@H]1CC[C@H](Nc2cc(-c3csc(NCC4(C#N)CCOCC4)n3)c(Cl)cn2)CC1 as the molecule, how does the Activity [1] read?
The Activity was 97%.

What about the IC50 [2] of the same molecule?
The IC50 was over 10000 nM.

What about the Activity [3] of the same molecule?
Its Activity is 100%.

And the Activity [4]?
Its Activity is 83%.

And the Activity [5]?
The Activity was 100%.

What about the Activity [6] of the same molecule?
The Activity was 94%.

And the Activity [7]?
The Activity was 77%.

What about the GI50 (SKM-1) of the same molecule?
The GI50 was 12 nM.

What about the AUC(0-inf) [8] of the same molecule?
Its AUC(0-inf) is 1990 ng·h/mL.

What about the Activity [9] of the same molecule?
Its Activity is 92%.

And the Ratio IC50 (Homo sapiens [10])?
Its Ratio IC50 is over 1000.

What about the Activity [11] of the same molecule?
The Activity was 7.1%.

And the Activity [12]?
The Activity was 100%.

And the EC50 [13]?
Its EC50 is under 100 nM.

And the inhibition [13]?
Its inhibition is “Dose-dependent effect”.

And the Activity [14]?
The Activity was 90%.

What about the Ratio IC50 (Homo sapiens [15]) of the same molecule?
The Ratio IC50 was over 1000.

And the Activity [16]?
The Activity was 100%.

What about the Activity [17] of the same molecule?
Its Activity is 96%.

And the Activity [18]?
The Activity was 83%.

What about the Activity [19] of the same molecule?
Its Activity is 71%.
